ChEMBL document CHEMBL1145801, “Inhibition of Cdc25 phosphatases by indolyldihydroxyquinones” (J Med Chem, 2003)

Legend:
[1] = target: T1, M-phase inducer phosphatase 1 (Homo sapiens) (UniProt P30304); assay: Percent inhibition of cell division cycle 25A at 50 uM
T1 sequence (whole entry): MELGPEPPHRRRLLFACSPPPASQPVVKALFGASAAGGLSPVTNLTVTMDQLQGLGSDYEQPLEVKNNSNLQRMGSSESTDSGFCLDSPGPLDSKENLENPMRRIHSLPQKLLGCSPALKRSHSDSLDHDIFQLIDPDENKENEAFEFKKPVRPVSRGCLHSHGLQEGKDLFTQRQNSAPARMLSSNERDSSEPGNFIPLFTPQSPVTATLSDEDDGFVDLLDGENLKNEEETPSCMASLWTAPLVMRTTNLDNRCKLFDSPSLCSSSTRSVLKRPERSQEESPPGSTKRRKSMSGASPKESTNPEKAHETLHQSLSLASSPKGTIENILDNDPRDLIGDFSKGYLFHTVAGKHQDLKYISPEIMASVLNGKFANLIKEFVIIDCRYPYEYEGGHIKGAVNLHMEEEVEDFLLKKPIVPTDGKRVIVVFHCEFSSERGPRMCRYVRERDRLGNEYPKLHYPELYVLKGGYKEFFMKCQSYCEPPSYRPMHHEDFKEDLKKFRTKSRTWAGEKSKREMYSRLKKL
How it was run: (§1)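 Single-point screen at 50 μM inhibitor against Cdc25A, Cdc25B or Cdc25C with 50 μM 3-O-methylfluorescein phosphate, product followed at 477 nm in time-dependent assays. Activity was compared with a simultaneous no-inhibitor control, and selected compounds were run in duplicate (average error ±7%).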

[2] = target: T2, M-phase inducer phosphatase 3 (Homo sapiens) (UniProt P30307); assay: Percent inhibition against Cdc25C phosphatase at 50 uM of compound; how it was run: as §1
T2 sequence (whole entry): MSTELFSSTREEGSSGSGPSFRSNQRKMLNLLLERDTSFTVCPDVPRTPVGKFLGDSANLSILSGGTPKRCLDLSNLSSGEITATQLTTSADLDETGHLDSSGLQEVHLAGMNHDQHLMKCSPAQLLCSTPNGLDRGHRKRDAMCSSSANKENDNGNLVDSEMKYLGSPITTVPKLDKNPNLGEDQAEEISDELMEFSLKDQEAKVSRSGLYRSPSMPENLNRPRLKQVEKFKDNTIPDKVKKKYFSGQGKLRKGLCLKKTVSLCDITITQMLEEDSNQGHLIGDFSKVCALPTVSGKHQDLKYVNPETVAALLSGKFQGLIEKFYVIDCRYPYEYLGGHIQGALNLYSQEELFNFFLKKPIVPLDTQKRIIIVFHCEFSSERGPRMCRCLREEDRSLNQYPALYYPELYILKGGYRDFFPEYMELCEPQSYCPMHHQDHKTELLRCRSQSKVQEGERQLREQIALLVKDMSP

[3] = target: T3, M-phase inducer phosphatase 2 (Homo sapiens) (UniProt P30305); assay: Percent inhibition of cell division cycle 25B at 50 uM; how it was run: as §1
T3 sequence (whole entry): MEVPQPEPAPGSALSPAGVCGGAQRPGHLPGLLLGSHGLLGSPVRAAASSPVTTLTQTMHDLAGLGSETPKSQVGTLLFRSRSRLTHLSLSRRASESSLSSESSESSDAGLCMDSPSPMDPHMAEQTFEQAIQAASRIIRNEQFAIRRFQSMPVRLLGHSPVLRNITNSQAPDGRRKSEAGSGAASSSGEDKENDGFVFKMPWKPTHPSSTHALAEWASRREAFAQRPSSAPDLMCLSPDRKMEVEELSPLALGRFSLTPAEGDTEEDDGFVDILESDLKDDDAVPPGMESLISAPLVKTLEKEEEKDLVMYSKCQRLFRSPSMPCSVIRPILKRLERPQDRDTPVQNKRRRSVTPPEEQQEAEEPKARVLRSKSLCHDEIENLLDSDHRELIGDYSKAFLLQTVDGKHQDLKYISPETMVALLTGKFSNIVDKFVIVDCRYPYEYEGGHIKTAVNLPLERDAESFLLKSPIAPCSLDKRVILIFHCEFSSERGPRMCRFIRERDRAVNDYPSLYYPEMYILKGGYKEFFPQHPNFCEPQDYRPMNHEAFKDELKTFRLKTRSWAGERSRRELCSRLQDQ

[4] = target: T4, M-phase inducer phosphatase 1 (Homo sapiens, UniProt P30304); assay: Eight point inhibitory concentration against Cell division cycle 25A was determined
T4 sequence (P30304 whole entry): T1 sequence (whole entry)
How it was run: (§2)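 Phosphatase activity measured with 3-O-methylfluorescein phosphate at 50 μM (~5 × Km), product formation followed at 477 nm by UV-vis under initial velocity conditions (2–5% turnover) in time-dependent assays. Eight inhibitor concentrations were used, and IC50 was obtained by fitting to a dose–response equation.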

[5] = target: T5, M-phase inducer phosphatase 3 (Homo sapiens, UniProt P30307); assay: Eight point inhibitory concentration against Cell division cycle 25 degree C was determined; how it was run: as §2
T5 sequence (P30307 whole entry): T2 sequence (whole entry)

[6] = target: T6, M-phase inducer phosphatase 2 (Homo sapiens, UniProt P30305); assay: Eight point inhibitory concentration against Cell division cycle 25B was determined
T6 sequence (P30305 whole entry): T3 sequence (whole entry)
How it was run: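 Cdc25B activity read by UV-vis at 477 nm as product formed from 3-O-methylfluorescein phosphate (mFP) at 50 μM (~5 × Km), time-dependent, initial-velocity conditions (2–5% turnover); eight inhibitor concentrations, IC50 fitted to eq 1. Each reaction compared with a simultaneous no-inhibitor control; selected compounds run in duplicate.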

[7] = target: T2, M-phase inducer phosphatase 3 (Homo sapiens); assay: Percent inhibition of cell division cycle 25 degree C at 50 uM; how it was run: as §1
[8] = Inhibitory constant of compound against Cdc25 phosphatase was determined
[9] = target: T6, M-phase inducer phosphatase 2; assay: Inhibitory constant of compound against Cell division cycle 25B was determined using mFP as a substrate
[10] = target: M-phase inducer phosphatase 2 (Homo sapiens, UniProt P30305, R558L); assay: Inhibitory concentration of compound against mutant R544L of Cell division cycle 25B was determined
Chain of M-phase inducer phosphatase 2 (Homo sapiens, UniProt P30305, R558L) (P30305 whole entry R558L, the tested form may be a part): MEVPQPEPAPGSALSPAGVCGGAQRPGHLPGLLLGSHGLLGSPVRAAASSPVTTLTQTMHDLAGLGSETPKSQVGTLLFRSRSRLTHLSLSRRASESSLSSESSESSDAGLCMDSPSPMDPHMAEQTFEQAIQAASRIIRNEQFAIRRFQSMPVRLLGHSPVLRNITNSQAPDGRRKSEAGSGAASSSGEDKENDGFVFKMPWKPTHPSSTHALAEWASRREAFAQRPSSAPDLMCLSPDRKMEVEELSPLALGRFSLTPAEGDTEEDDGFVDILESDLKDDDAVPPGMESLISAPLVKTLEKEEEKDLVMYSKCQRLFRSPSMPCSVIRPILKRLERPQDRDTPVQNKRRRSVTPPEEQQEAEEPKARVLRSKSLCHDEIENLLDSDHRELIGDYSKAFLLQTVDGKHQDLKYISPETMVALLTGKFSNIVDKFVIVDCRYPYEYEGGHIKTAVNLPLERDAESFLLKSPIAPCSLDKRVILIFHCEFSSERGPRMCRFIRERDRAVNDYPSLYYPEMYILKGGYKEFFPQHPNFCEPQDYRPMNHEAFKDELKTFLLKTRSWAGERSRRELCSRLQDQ
How it was run: (§3)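 Cdc25B catalytic-domain point mutants, a truncated form and wild type were assayed with 3-O-methylfluorescein phosphate as substrate, monitored at 477 nm under initial velocity conditions. Values are the mean of two separate determinations.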

[11] = target: T7, M-phase inducer phosphatase 2 (Homo sapiens, UniProt P30305, E488Q); assay: Inhibitory concentration of compound against mutant E474Q of Cell division cycle 25B was determined; how it was run: as §3
T7 sequence (P30305 whole entry E488Q): as the sequence (P30305 whole entry R558L, the tested form may be a part) above, with E488Q, L558R counted along it

[12] = target: M-phase inducer phosphatase 2 (Homo sapiens, UniProt P30305, Y542F); assay: Inhibitory concentration of compound against mutant Y528F of Cell division cycle 25B was determined; how it was run: as §3
Chain of M-phase inducer phosphatase 2 (Homo sapiens, UniProt P30305, Y542F) (P30305 whole entry Y542F): as the sequence (P30305 whole entry R558L, the tested form may be a part) above, with Y542F, L558R counted along it

[13] = target: T6, M-phase inducer phosphatase 2; assay: Inhibitory concentration of compound against Cell division cycle 25B was determined using CDK2-p-TpY/Cyclin A as a substrate
How it was run: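 Cdc25B dephosphorylation of 300 nM Cdk2-pTpY/CycA protein substrate was run in time-dependent assays at eight inhibitor concentrations to give IC50. Reactions were quenched with TCA, and bovine serum albumin carrier (1 mg/mL) was added only after the quench so that it was absent during inhibitor exposure.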

[14] = target: T8, M-phase inducer phosphatase 2 (Homo sapiens, UniProt P30305, F489A); assay: Inhibitory concentration of compound against mutant F475A of Cell division cycle 25B was determined; how it was run: as §3
T8 sequence (P30305 whole entry F489A): as the sequence (P30305 whole entry R558L, the tested form may be a part) above, with F489A, L558R counted along it

[15] = target: M-phase inducer phosphatase 2 (Homo sapiens, UniProt P30305, E492Q); assay: Inhibitory concentration of compound against mutant E478Q of Cell division cycle 25B was determined; how it was run: as §3
Chain of M-phase inducer phosphatase 2 (Homo sapiens, UniProt P30305, E492Q) (P30305 whole entry E492Q): as the sequence (P30305 whole entry R558L, the tested form may be a part) above, with E492Q, L558R counted along it

[16] = target: M-phase inducer phosphatase 2 (Homo sapiens, UniProt P30305, R506L); assay: Inhibitory concentration of compound against mutant R492L of Cell division cycle 25B was determined; how it was run: as §3
Chain of M-phase inducer phosphatase 2 (Homo sapiens, UniProt P30305, R506L) (P30305 whole entry R506L, the tested form may be a part): as the sequence (P30305 whole entry R558L, the tested form may be a part) above, with R506L, L558R counted along it

[17] = target: T9, M-phase inducer phosphatase 2 (Homo sapiens, UniProt P30305); assay: Inhibitory concentration of compound against truncated mutant of Cell division cycle 25B was determined; how it was run: as §3
[18] = target: T9, M-phase inducer phosphatase 2; assay: Inhibitory concentration of compound against mutant WT of Cell division cycle 25B was determined; how it was run: as §3
[19] = target: M-phase inducer phosphatase 2 (Homo sapiens, UniProt P30305, M545A); assay: Inhibitory concentration of compound against mutant M531A of Cell division cycle 25B was determined; how it was run: as §3
Chain of M-phase inducer phosphatase 2 (Homo sapiens, UniProt P30305, M545A) (P30305 whole entry M545A): as the sequence (P30305 whole entry R558L, the tested form may be a part) above, with M545A, L558R counted along it

[20] = target: T10, M-phase inducer phosphatase 2 (Homo sapiens, UniProt P30305, R496L); assay: Inhibitory concentration of compound against mutant R482L of Cell division cycle 25B was determined; how it was run: as §3
T10 sequence (P30305 whole entry R496L): as the sequence (P30305 whole entry R558L, the tested form may be a part) above, with R496L, L558R counted along it

[21] = target: T9, M-phase inducer phosphatase 2; assay: Inhibitory constant of compound against Cell division cycle 25B was determined
[22] = target: T7, M-phase inducer phosphatase 2; assay: Inhibitory concentration of compound against mutant E474Q of Cdc25B phosphatase was determined
How it was run: (§4)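 Cdc25B catalytic domain constructs (wild-type, site-directed point mutants, truncated); activity with 3-O-methylfluorescein phosphate at 50 μM (~5 × Km), product read at 477 nm by UV-vis under initial velocity (2–5% turnover); eight inhibitor concentrations, IC50 fitted; values are mean of two determinations.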

[23] = target: T9, M-phase inducer phosphatase 2; assay: Inhibitory concentration of compound against truncated mutant of Cdc25B phosphatase was determined; how it was run: as §4
[24] = target: T9, M-phase inducer phosphatase 2; assay: Inhibitory concentration of compound against mutant WT of Cdc25B phosphatase was determined; how it was run: as §4
[25] = target: T6, M-phase inducer phosphatase 2; assay: Inhibitory constant of compound against Cdc25B phosphatase was determined using mFP as a substrate
[26] = target: T6, M-phase inducer phosphatase 2; assay: Inhibitory concentration of compound against Cdc25B phosphatase was determined using CDK2-p-TpY/Cyclin A as a substrate
How it was run: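 Cdc25B IC50 with Cdk2-pTpY/CycA protein substrate at 300 nM; eight inhibitor concentrations; time-dependent assays; 1 mg/mL BSA carrier added only after TCA quench, not during reaction.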

[27] = target: T10, M-phase inducer phosphatase 2; assay: Inhibitory concentration of compound against mutant R482L of Cdc25B phosphatase was determined; how it was run: as §4
[28] = target: T8, M-phase inducer phosphatase 2; assay: Inhibitory concentration of compound against mutant F475A of Cdc25B phosphatase was determined; how it was run: as §4

Row | inhibition [1] | inhibition [3] | IC50 [4] | IC50 [5] | IC50 [6] | inhibition [7] | SMILES | also measured
1 | 72% | 23% | 4.2 µM | > 50 µM | 59 µM | 79% | CCCc1cccc2c(C3=C(O)C(O)=CC(=O)C3=O)c[nH]c12 | 
2 | 93% | 33% | 7.2 µM | > 50 µM | 7.2 µM | 37% | CC(C)(C)c1cccc2c(C3=C(O)C(O)=CC(=O)C3=O)c[nH]c12 | 
3 | 100% | 99% | 4.1 µM | 15 µM | 5.6 µM | 84% | CC(C)=CCc1cccc2c(C3=C(O)C(O)=CC(=O)C3=O)c[nH]c12 | Ki [9]: 0.64 µM; IC50 [10]: 12 µM; IC50 [11]: > 50 µM; IC50 [12]: 15 µM; IC50 [13]: 28.2 µM; IC50 [14]: > 50 µM; IC50 [15]: 6.5 µM; IC50 [16]: 11 µM; IC50 [17]: 33 µM; IC50 [18]: 6.4 µM; IC50 [19]: 6.5 µM; IC50 [20]: 40 µM

More lines, now with the values behind:

Row | SMILES | inhibition [1] | inhibition [3] | IC50 [4] | IC50 [5] | IC50 [6] | inhibition [7] | also measured
4 | Cc1ccc2[nH]cc(C3=C(O)C(O)=CC(=O)C3=O)c2c1 | 100% | 61% | 8.1 µM |  |  |  | inhibition [2]: 55%
5 | CC(C)=CCC/C(C)=C/CC/C(C)=C/Cc1c(Cl)cc(Cl)c2c(C3=C(O)C(O)=CC(=O)C3=O)c[nH]c12 |  |  |  |  |  |  | Ki [8]: 0.47 µM
6 | O=C1C=C(O)C(=O)C(c2c[nH]c3c2ccc2ccccc23)=C1O | 99% | 79% | 2.5 µM | 15 µM | 24 µM | 75% | 
7 | CC(C)=CCC/C(C)=C/CC/C(C)=C/Cc1cccc2c(C3=C(O)C(O)=CC(=O)C3=O)c[nH]c12 | 96% | 89% | 2.4 µM | 3.5 µM | 2.4 µM | 85% | Ki [21]: 0.64 µM
8 | Cc1ccccc1Cc1cccc2c(C3=C(O)C(O)=CC(=O)C3=O)c[nH]c12 | 100% | 97% | 1 µM | 3.5 µM | 1 µM | 94% | 
9 | CC(C)=CCc1c(Cl)cc(Cl)c2c(C3=C(O)C(O)=CC(=O)C3=O)c[nH]c12 |  |  | 5 µM | 8.8 µM | 2.3 µM |  | Ki [9]: 0.43 µM; IC50 [13]: 8.6 µM
10 | O=C1C=C(O)C(=O)C(c2c[nH]c3ccccc23)=C1O | 33% | 75% | 25 µM | 30 µM | 18 µM | 69% | IC50 [22]: 200 µM; IC50 [23]: 34 µM; IC50 [24]: 18 µM; Ki [25]: 13 µM; IC50 [26]: > 50 µM; IC50 [27]: 73 µM; IC50 [28]: 76 µM
11 | O=C1C=C(O)C(=O)C(c2c[nH]c3cc(Cl)ccc23)=C1O | 100% | 92% | 4.2 µM | 40 µM | 14 µM | 81% | 
